ChEMBL document CHEMBL4393708, “Pyridinylimidazoles as dual glycogen synthase kinase 3β/p38α mitogen-activated protein kinase inhibitors” (Eur J Med Chem, 2019)

Tests used:
[1] = Ratio of drug concentration in RjOrl:Swiss CD-1 mouse brain at 10 mg/kg, iv to IC50 for human recombinant full length GSK3beta; type: ADME, organism-based; settings: in vivo
Procedure, shortened: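 Adult male mice received a single 10 mg/kg intravenous dose. After the final plasma sample at 2 h, the mice were sacrificed and brains dissected. Brain concentration was measured by LC-MS and related to the in vitro IC50 values for GSK3β and p38α.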

[2] = Drug uptake in RjOrl:Swiss CD-1 mouse brain at 10 mg/kg, iv administered as single dose measured after 2 hrs by LC-MS analysis; type: ADME, organism-based; settings: read-out: Drug uptake
Procedure, shortened: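 Adult male RjOrl:Swiss CD-1 mice got one intravenous dose of 10 mg/kg. Plasma was sampled at 10, 30 and 120 min. After the last sample the mice were sacrificed and brains dissected. Blood and brain samples were prepared and analysed by LC-MS for parent and sulfoxide metabolite; brain levels reported as ng/g.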

[3] = Plasma clearance in RjOrl:Swiss CD-1 mouse at 10 mg/kg, iv administered as single dose measured after 10 mins by LC-MS analysis; type: ADME, organism-based
Procedure, shortened: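 Adult male mice received a single 10 mg/kg intravenous injection. Plasma was sampled at 10, 30 and 120 min after dosing. Samples were prepared and analyzed by LC-MS.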

[4] = molecular target: RAC-alpha serine/threonine-protein kinase (Homo sapiens) (UniProt P31749); test: Inhibition of recombinant human AKT1 at 1 uM using CREBtide as substrate measured after 60 mins in presence of ATP by LANCE assay relative to control
[5] = molecular target: Insulin receptor (Homo sapiens) (UniProt P06213); test: Inhibition of human recombinant IR at 1 uM using Ulight-Poly GAT[EAY(1:1:1)]n as substrate measured after 10 mins in presence of ATP by LANCE assay relative to control
Procedure, shortened: (§1)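 Kinase panel run by an outside provider (Eurofins Cerep) in a LANCE assay, single test concentration of 1 µM, results as percent inhibition.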

[6] = molecular target: Vascular endothelial growth factor receptor 2 (Homo sapiens) (UniProt P35968); test: Inhibition of human recombinant KDR at 1 uM using Ulight-CAGAGAIETDKEYYTVKD as substrate measured after 60 mins in presence of ATP by LANCE assay relative to control; procedure, shortened: as §1
Sequence of Vascular endothelial growth factor receptor 2 (Homo sapiens) (P35968 whole entry): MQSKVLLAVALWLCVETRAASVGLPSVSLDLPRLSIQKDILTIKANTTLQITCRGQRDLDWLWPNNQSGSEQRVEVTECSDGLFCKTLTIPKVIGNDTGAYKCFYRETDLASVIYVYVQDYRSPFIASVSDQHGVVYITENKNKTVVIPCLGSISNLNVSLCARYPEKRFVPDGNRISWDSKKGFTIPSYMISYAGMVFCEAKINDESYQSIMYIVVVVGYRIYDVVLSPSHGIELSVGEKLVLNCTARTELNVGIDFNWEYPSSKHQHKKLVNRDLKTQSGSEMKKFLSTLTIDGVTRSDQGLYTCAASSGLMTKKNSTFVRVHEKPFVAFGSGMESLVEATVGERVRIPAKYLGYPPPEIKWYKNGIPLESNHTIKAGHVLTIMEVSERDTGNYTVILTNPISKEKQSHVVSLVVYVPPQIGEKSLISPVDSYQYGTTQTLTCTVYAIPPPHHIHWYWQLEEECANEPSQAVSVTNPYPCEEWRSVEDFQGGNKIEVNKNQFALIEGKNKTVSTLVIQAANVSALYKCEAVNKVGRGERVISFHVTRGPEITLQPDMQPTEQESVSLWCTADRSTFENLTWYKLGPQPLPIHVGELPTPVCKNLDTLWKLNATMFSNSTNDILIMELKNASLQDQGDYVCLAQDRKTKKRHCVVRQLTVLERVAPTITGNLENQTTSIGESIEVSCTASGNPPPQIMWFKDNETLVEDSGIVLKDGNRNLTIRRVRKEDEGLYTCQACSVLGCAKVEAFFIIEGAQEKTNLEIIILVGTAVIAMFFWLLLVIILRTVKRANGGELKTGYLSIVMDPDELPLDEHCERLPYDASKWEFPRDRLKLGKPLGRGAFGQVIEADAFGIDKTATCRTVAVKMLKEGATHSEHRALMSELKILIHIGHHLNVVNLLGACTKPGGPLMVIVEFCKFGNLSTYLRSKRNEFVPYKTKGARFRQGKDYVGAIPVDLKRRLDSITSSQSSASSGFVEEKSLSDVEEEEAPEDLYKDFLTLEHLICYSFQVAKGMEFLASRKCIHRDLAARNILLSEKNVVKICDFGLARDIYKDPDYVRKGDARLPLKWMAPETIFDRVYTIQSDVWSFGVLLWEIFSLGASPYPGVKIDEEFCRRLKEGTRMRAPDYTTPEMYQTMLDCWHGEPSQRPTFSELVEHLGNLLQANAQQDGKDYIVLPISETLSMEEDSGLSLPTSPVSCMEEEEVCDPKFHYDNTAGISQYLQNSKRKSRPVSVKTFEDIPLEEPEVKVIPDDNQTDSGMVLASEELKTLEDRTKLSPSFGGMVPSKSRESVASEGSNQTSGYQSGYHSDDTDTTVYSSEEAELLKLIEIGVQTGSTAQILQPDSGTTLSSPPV

[7] = molecular target: Mitogen-activated protein kinase 8 (Homo sapiens) (UniProt P45983); test: Inhibition of human recombinant JNK1 at 1 uM using Ulight-CFFKNIVTPRTPPPSQGK-amide as substrate measured after 60 mins in presence of ATP by LANCE assay relative to control; procedure, shortened: as §1
CYP1A2 = CYP1A2 (Homo sapiens, UniProt P05177); test: Inhibition of human recombinant CYP1A2 expressed in baculovirus infected insect cells using 3-cyano-7-ethoxycoumarin as substrate at 10 uM in presence of NADPH by fluorimetric analysis relative to control; type: ADME; settings: probe 3-cyano-7-ethoxycoumarin
[8] = molecular target: Rho-associated protein kinase 1 (Homo sapiens) (UniProt Q13464); test: Inhibition of human recombinant ROCK1 at 1 uM using Ulight-RRRSLLE as substrate measured after 20 mins in presence of ATP by LANCE assay relative to control; procedure, shortened: as §1
Sequence of Rho-associated protein kinase 1 (Homo sapiens) (Q13464 2-1354 limits assumed): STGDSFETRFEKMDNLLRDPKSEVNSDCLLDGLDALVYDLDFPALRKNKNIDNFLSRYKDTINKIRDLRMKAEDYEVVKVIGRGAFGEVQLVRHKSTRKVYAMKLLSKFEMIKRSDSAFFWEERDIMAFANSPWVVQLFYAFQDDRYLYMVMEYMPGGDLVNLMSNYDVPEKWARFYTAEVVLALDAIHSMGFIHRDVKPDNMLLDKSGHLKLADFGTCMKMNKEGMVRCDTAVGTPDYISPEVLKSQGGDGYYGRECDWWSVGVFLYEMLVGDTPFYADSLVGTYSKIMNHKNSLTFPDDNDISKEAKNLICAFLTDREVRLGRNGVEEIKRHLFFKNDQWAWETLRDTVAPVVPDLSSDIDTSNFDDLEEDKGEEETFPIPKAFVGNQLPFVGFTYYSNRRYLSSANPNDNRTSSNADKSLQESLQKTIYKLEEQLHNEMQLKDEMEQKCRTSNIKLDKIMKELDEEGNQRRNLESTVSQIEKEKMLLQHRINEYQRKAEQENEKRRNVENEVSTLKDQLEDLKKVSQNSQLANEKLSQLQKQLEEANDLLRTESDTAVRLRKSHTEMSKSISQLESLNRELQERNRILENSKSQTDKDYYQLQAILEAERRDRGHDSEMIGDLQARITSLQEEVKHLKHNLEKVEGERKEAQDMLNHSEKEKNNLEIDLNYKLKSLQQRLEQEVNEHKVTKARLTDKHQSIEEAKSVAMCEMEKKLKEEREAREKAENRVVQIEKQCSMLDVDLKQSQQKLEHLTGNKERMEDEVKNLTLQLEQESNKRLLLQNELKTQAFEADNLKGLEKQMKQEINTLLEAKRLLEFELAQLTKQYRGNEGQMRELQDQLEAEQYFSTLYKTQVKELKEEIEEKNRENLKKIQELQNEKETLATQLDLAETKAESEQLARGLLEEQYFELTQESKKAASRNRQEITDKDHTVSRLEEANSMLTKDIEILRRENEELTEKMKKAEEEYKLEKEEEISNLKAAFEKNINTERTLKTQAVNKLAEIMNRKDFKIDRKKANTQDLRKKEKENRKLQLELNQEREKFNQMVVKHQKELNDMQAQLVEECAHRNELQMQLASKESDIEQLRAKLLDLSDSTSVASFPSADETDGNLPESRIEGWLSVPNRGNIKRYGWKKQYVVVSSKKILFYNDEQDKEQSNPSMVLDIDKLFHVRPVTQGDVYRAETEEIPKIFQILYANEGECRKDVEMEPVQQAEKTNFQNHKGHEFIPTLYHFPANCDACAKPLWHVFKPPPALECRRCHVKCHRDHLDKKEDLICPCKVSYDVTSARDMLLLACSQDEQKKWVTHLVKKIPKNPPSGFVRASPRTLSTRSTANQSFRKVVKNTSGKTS

[9] = molecular target: T1, Glycogen synthase kinase-3 beta (Homo sapiens, UniProt P49841); test: Inhibition of human recombinant GSK3beta at 1 uM using Ulight-CFFKNIVTPRTPPPSQGK-amide as substrate measured after 90 mins in presence of ATP by LANCE assay relative to control; procedure, shortened: as §1
[10] = molecular target: Serine/threonine-protein kinase PAK 4 (Homo sapiens) (UniProt O96013); test: Inhibition of human recombinant PAK4 at 1 uM using Ulight-RRRSLLE as substrate measured after 30 mins in presence of ATP by LANCE assay relative to control; procedure, shortened: as §1
Sequence of Serine/threonine-protein kinase PAK 4 (Homo sapiens) (O96013 whole entry, looked up): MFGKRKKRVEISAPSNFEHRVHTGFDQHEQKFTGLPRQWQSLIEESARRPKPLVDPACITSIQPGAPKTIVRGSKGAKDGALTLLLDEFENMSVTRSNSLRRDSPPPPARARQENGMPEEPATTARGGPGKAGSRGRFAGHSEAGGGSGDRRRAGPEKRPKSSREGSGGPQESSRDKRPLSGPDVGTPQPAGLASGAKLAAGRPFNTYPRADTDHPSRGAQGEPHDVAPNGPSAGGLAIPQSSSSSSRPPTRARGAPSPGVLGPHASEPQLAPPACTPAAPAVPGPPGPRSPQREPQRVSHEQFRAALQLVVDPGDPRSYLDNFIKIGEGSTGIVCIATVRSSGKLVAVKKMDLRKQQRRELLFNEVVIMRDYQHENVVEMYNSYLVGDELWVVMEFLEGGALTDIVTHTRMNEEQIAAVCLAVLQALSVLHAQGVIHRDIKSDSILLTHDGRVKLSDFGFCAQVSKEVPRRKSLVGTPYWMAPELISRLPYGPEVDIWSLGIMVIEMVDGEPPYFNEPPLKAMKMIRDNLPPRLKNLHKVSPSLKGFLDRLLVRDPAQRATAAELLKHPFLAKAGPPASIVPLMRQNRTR

[11] = molecular target: Serine/threonine-protein kinase Nek2 (Homo sapiens) (UniProt P51955); test: Inhibition of human recombinant NEK2 at 1 uM using Ulight-FLGFTYVAP as substrate measured after 60 mins in presence of ATP by LANCE assay relative to control; procedure, shortened: as §1
Sequence of Serine/threonine-protein kinase Nek2 (Homo sapiens) (P51955 whole entry): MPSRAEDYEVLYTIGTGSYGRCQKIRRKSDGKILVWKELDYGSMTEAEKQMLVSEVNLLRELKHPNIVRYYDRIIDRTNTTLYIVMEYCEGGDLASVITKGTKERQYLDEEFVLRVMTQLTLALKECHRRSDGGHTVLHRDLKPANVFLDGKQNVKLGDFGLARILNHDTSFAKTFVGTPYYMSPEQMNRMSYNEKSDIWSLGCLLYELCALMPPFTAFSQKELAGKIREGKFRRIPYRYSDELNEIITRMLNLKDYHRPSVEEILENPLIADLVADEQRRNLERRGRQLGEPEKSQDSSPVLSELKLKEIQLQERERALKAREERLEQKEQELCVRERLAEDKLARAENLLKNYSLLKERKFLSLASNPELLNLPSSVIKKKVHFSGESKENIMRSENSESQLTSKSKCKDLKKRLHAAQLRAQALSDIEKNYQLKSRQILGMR

hERG (KCNH2) = hERG (KCNH2) (Homo sapiens, UniProt Q12809); test: Inhibition of tracer Red binding to human ERG expressed in membranes at 10 uM after 4 hrs by fluorescence polarization assay relative to control; settings: membranes expressing human ERG, probe tracer Red
Sequence of hERG (KCNH2) (Q12809 whole entry): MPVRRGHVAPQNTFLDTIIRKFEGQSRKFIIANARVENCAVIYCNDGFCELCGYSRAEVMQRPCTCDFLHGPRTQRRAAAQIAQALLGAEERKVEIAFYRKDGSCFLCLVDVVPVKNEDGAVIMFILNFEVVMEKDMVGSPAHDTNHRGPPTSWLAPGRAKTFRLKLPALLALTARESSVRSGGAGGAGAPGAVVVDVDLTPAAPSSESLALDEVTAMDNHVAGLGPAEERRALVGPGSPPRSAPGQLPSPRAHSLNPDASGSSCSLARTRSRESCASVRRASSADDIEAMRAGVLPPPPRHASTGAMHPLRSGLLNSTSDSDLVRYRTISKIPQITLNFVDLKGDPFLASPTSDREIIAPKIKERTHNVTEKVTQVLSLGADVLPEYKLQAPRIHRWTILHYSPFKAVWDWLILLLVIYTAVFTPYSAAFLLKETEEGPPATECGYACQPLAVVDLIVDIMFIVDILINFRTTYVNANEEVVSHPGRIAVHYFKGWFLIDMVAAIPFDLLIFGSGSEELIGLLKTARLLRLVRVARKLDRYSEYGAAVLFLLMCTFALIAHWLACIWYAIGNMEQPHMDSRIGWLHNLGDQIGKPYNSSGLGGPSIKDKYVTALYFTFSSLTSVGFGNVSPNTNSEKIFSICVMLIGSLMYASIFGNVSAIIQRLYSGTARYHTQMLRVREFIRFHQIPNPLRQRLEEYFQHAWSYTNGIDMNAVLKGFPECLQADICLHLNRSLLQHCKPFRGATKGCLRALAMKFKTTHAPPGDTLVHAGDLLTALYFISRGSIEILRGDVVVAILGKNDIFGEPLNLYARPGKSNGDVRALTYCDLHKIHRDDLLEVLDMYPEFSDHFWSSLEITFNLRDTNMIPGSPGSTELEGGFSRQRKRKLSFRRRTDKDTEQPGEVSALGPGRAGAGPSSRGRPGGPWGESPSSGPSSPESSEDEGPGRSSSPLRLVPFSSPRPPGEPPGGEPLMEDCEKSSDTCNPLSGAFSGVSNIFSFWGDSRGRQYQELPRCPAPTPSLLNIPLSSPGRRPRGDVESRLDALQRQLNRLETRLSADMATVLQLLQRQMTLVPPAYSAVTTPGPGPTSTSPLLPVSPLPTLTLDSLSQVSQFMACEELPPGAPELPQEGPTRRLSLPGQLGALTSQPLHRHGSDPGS

[12] = molecular target: T1, Glycogen synthase kinase-3 beta; test: Competitive inhibition of human recombinant full length GSK3beta using YRRAAVPPSPSLSRHSSPHQ(pS)EDEEE as substrate preincubated with enzyme for 10 mins followed by substrate and 100 uM ATP addition measured after 60 mins by ADP-Glo luminescence assay
Procedure, shortened: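 Recombinant human GSK3β at 0.58 ng/µL with 0.2 µg/µL substrate G50-58; ATP at 25 µM, 100 µM or 500 µM, each as its line states. Compounds in serial dilutions were preincubated with kinase for 10 min at rt. Substrate/ATP was then added and the reaction ran 60 min at rt. ADP-Glo reagent 60 min, detection reagent 30 min, then luminescence read (500 ms integration).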

[13] = Metabolic stability in human liver microsomes assessed as parent compound remaining after 120 mins by LC-MS analysis relative to control; type: ADME, Microsome; settings: read-out: Stability
[14] = Metabolic stability in human liver microsomes assessed as parent compound remaining after 20 mins by LC-MS analysis relative to control; type: ADME, Microsome; settings: read-out: Stability
[15] = molecular target: Ephrin type-B receptor 4 (Homo sapiens) (UniProt P54760); test: Inhibition of human recombinant EPHB4 at 1 uM using Ulight-TK peptide as substrate measured after 90 mins in presence of ATP by LANCE assay relative to control; procedure, shortened: as §1
[16] = molecular target: Tyrosine-protein kinase JAK3 (Homo sapiens) (UniProt P52333); test: Inhibition of human recombinant JAK3 at 1 uM using Ulight-CAGAGAIETDKEYYTVKD as substrate measured after 60 mins in presence of ATP by LANCE assay relative to control; procedure, shortened: as §1
[17] = molecular target: MAP kinase-interacting serine/threonine-protein kinase 2 (Homo sapiens) (UniProt Q9HBH9); test: Inhibition of human recombinant MNK2 at 1 uM using CREBtide as substrate measured after 90 mins in presence of ATP by LANCE assay relative to control; procedure, shortened: as §1
Cytochrome P450 2C19 = Cytochrome P450 2C19 (Homo sapiens, UniProt P33261); test: Inhibition of human recombinant CYP2C19 expressed in baculovirus infected insect cells using EOMCC as substrate in presence of NADPH by fluorimetric analysis relative to control; type: ADME; settings: recombinant enzyme
[18] = molecular target: Mitogen-activated protein kinase 1 (Homo sapiens) (UniProt P28482); test: Inhibition of human recombinant ERK2 at 1 uM using Ulight-CFFKNIVTPRTPPPSQGK-amide as substrate measured after 15 mins in presence of ATP by LANCE assay relative to control; procedure, shortened: as §1
[19] = molecular target: Aurora kinase A (Homo sapiens) (UniProt O14965); test: Inhibition of recombinant human Aurora A at 1 uM using Ulight-RRRSLLE substrate incubated for 15 mins in presence of ATP by LANCE assay relative to control
[20] = molecular target: Serine/threonine-protein kinase PAK 2 (Homo sapiens) (UniProt Q13177); test: Inhibition of human recombinant PAK2 at 1 uM using Ulight-RRRSLLE as substrate measured after 60 mins in presence of ATP by LANCE assay relative to control; procedure, shortened: as §1

Structure (SMILES): CCc1nc(-c2ccc(F)cc2)c(-c2ccnc(NC(=O)C3CC3)c2)[nH]1
- Ratio [1]: 1.1
- concentration at 2 h [2]: 13.3 ng/g
- concentration at 10 min [3]: 850 ng/mL
- inhibition [4]: 2.06%
- inhibition [5]: 4.24%
- inhibition [6]: 98.7%
- inhibition [7]: 78.3%
- inhibition at 10 µM (CYP1A2): 83.6%
- inhibition [8]: -8.13%
- inhibition [9]: 97%
- inhibition [10]: 4.82%
- inhibition [11]: -1.98%
- inhibition at 4 h, 10 µM (hERG (KCNH2)): 43.3%
- IC50 [12]: 108 nM
- remaining at 2 h [13]: 96.4%
- remaining at 20 min [14]: 93.4%
- inhibition [15]: 94.7%
- inhibition [16]: 24.8%
- inhibition [17]: 1.16%
- inhibition (INH) (Cytochrome P450 2C19): 81.7%
- inhibition [18]: 10.9%
- inhibition [19]: 2.76%
- inhibition [20]: 5.58%
